{
  "source": "ChEMBL document CHEMBL1125497",
  "about": "“Synthesis and anticonvulsant activity of enaminones” (J Med Chem, 1992)",
  "key": {"[1]": {"test": "Oral dose producing neurotoxic effects in 50% of rats", "format": "ADME, organism-based", "details": "rat, in vivo", "in_short": "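Phase VI screen in male Sprague-Dawley rats dosed orally. MES protection and rotorod toxicity were scored as animals responding over animals tested at 0.25, 0.5, 1, 2 and 4 h.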"}, "[2]": {"test": "Dose elevating electroshock induced seizure by 20% in CF1 mice after ip administration.", "format": "functional, Mus musculus", "in_short": "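In CF1 male mice (ca. 24–34 g), compound was given ip in 0.5% methylcellulose. The current giving hind limb extension in 50% of mice was found by the up-and-down method, with 15–25 mice per group and a vehicle control group run with each experimental group. At least three doses were tested. The dose raising threshold current by 20% was taken from a plot of dose against % threshold increase.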"}, "[3]": {"test": "Antiepileptic activity in male CF1 mice 30 min after administration measured in neurological toxicity (Tox) test at a dose of 300 mg/kg (no. of animals treated /protected); activity value is 0/8", "format": "functional, Mus musculus"}, "[4]": {"test": "Time of peak anticonvulsant effect in CF1 MICE after ip administration.", "format": "functional, Mus musculus", "in_short": "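Male CF1 mice (ca. 24–34 g), compound in 0.5% methylcellulose suspension given ip or po; time (h) at which MES protection (against tonic hind limb extension) peaked was recorded and used for ED50 determination.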"}, "[5]": {"test": "Antiepileptic activity in male CF1 mice 1 hr after oral administration measured in neurological toxicity (Tox) test at a dose of 50 mg/kg (no. of animals treated /protected); activity value is 0/4", "format": "functional, Mus musculus"}, "[6]": {"test": "Antiepileptic activity in male CF1 mice 0.5 hr after oral administration measured in neurological toxicity (Tox) test at a dose of 50 mg/kg (no. of animals treated /protected); activity value is 0/4", "format": "functional, Mus musculus"}, "[7]": {"test": "Antiepileptic activity in male CF1 mice 1 hr after oral administration measured in maximum electroshock seizure(MES) test at a dose of 50 mg/kg (no. of animals treated /protected); activity value is 3/4", "format": "functional, Mus musculus"}, "[8]": {"test": "Antiepileptic activity in male CF1 mice 0.25 hr after oral administration measured in neurological toxicity (Tox) test at a dose of 50 mg/kg (no. of animals treated /protected); activity value is 0/4", "format": "functional, Mus musculus"}, "[9]": {"test": "Dose protecting 50% of the mice from tonic hind limb extension at the time of […] after ip administration.", "format": "functional", "details": "Mus musculus, Hindlimb", "in_short": "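Phase II quantification in CF1 male mice (ca. 24–34 g), dosing ip or po in 0.5% methylcellulose suspension. ED50 is protection from tonic hind limb extension in MES. TD50 is rotorod neurotoxicity. Both were read at time of peak effect and derived by Litchfield–Wilcoxon with 95% confidence limits.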"}, "[10]": {"test": "Antiepileptic activity in male CF1 mice 0.25 hr after oral administration measured in maximum electroshock seizure(MES) test at a dose of 50 mg/kg (no. of animals treated /protected); activity value is 2/4", "format": "functional, Mus musculus"}, "[11]": {"test": "Antiepileptic activity in male CF1 mice 2 hr after oral administration measured in neurological toxicity (Tox) test at a dose of 50 mg/kg (no. of animals treated /protected); activity value is 0/4", "format": "functional, Mus musculus"}, "[12]": {"test": "Antiepileptic activity in male CF1 mice 4 hr after administration measured in subcutaneous pentylenetetrazole (scMet) test at a dose of 300 mg/kg (no. of animals treated /protected); activity value is 0/1", "format": "functional, Mus musculus"}, "[13]": {"test": "Antiepileptic activity in male CF1 mice 4 hr after oral administration measured in maximum electroshock seizure(MES) test at a dose of 50 mg/kg (no. of animals treated /protected); activity value is 2/4", "format": "functional, Mus musculus"}, "[14]": {"test": "Antiepileptic activity in male CF1 mice 4 hr after administration measured in maximum electroshock seizure(MES) test at a dose of 300 mg/kg (no. of animals treated /protected); activity value is 1/1", "format": "functional, Mus musculus"}, "[15]": {"test": "Antiepileptic activity in male CF1 mice 30 min after administration measured in maximum electroshock seizure(MES) test at a dose of 300 mg/kg (no. of animals treated /protected); activity value is 0/1", "format": "functional, Mus musculus"}, "[16]": {"test": "Antiepileptic activity in male CF1 mice 4 hr after oral administration measured in neurological toxicity (Tox) test at a dose of 50 mg/kg (no. of animals treated /protected); activity value is 0/4", "format": "functional, Mus musculus"}, "[17]": {"test": "Protective index was measured as TD50/ED50 in rat on oral administration", "format": "ADME, organism-based", "details": "in vivo, read-out: PI"}, "[18]": {"test": "Antiepileptic activity in male CF1 mice 30 min after administration measured in subcutaneous pentylenetetrazole (scMet) test at a dose of 300 mg/kg (no. of animals treated /protected); activity value is 0/1", "format": "functional, Mus musculus"}, "[19]": {"test": "Antiepileptic activity in male CF1 mice 4 hr after administration measured in neurological toxicity (Tox) test at a dose of 300 mg/kg (no. of animals treated /protected); activity value is 0/4", "format": "functional, Mus musculus"}, "[20]": {"test": "Antiepileptic activity in male CF1 mice 0.5 hr after oral administration measured in maximum electroshock seizure(MES) test at a dose of 50 mg/kg (no. of animals treated /protected); activity value is 4/4", "format": "functional, Mus musculus"}, "[21]": {"test": "Dose at which anticonvulsant activity was observed in mice", "format": "functional, Mus musculus"}, "[22]": {"test": "Antiepileptic activity in male CF1 mice 2 hr after oral administration measured in maximum electroshock seizure(MES) test at a dose of 50 mg/kg (no. of animals treated /protected); activity value is 2/4", "format": "functional, Mus musculus"}, "[23]": {"test": "Antiepileptic activity in male CF1 mice 4 hr after administration measured in neurological toxicity (Tox) test at a dose of 100 mg/kg (no. of animals treated /protected); activity value is 0/2", "format": "functional, Mus musculus"}, "[24]": {"test": "Antiepileptic activity in male CF1 mice 30 min after administration measured in subcutaneous pentylenetetrazole (scMet) test at a dose of 100 mg/kg (no. of animals treated /protected); activity value is 1/1", "format": "functional, Mus musculus"}, "[25]": {"test": "Antiepileptic activity in male CF1 mice 4 hr after administration measured in maximum electroshock seizure(MES) test at a dose of 100 mg/kg (no. of animals treated /protected); activity value is 0/3", "format": "functional, Mus musculus"}, "[26]": {"test": "Antiepileptic activity in male CF1 mice 30 min after administration measured in neurological toxicity (Tox) test at a dose of 100 mg/kg (no. of animals treated /protected); activity value is 0/4", "format": "functional, Mus musculus"}, "[27]": {"test": "Antiepileptic activity in male CF1 mice 4 hr after administration measured in subcutaneous pentylenetetrazole (scMet) test at a dose of 100 mg/kg (no. of animals treated /protected); activity value is 0/1", "format": "functional, Mus musculus"}, "[28]": {"test": "Antiepileptic activity in male CF1 mice 30 min after administration measured in maximum electroshock seizure(MES) test at a dose of 100 mg/kg (no. of animals treated /protected); activity value is 0/3", "format": "functional, Mus musculus"}},
  "data": [
    {"molecule": "COC(=O)C1C(=O)C=C(NCc2ccc(F)cc2)CC1C", "note": "(stereo not drawn)", "values": [
      {"measurement": "TD50", "setting": "[1]", "value": "> 230", "unit": "mg/kg"},
      {"measurement": "Dose", "setting": "[2]", "value": 10, "unit": "mg/kg"},
      {"measurement": "Activity", "setting": "[3]", "value": 0},
      {"measurement": "TPE", "setting": "[4]", "value": 0.5},
      {"measurement": "Activity", "setting": "[5]", "value": 0},
      {"measurement": "Activity", "setting": "[6]", "value": 0},
      {"measurement": "Activity", "setting": "[7]", "value": 3},
      {"measurement": "Activity", "setting": "[8]", "value": 0},
      {"measurement": "ED50", "setting": "[9]", "value": 159, "unit": "mg/kg"},
      {"measurement": "Activity", "setting": "[10]", "value": 2},
      {"measurement": "Activity", "setting": "[11]", "value": 0},
      {"measurement": "Activity", "setting": "[12]", "value": 0},
      {"measurement": "Activity", "setting": "[13]", "value": 2},
      {"measurement": "Activity", "setting": "[14]", "value": 1},
      {"measurement": "Activity", "setting": "[15]", "value": 0},
      {"measurement": "Activity", "setting": "[16]", "value": 0},
      {"measurement": "selectivity ratio", "setting": "[17]", "value": 4.7},
      {"measurement": "Activity", "setting": "[18]", "value": 0},
      {"measurement": "Activity", "setting": "[19]", "value": 0},
      {"measurement": "Activity", "setting": "[20]", "value": 4},
      {"measurement": "Dose", "setting": "[21]", "value": ">100", "unit": "mg/kg"},
      {"measurement": "Activity", "setting": "[22]", "value": 2}
    ]},
    {"molecule": "COC(=O)C1C(=O)C=C(Nc2ccc([N+](=O)[O-])cc2)CC1C", "note": "(stereo not drawn)", "values": [
      {"measurement": "Activity", "setting": "[23]", "value": 0},
      {"measurement": "Activity", "setting": "[24]", "value": 1},
      {"measurement": "Activity", "setting": "[25]", "value": 0},
      {"measurement": "Activity", "setting": "[26]", "value": 0},
      {"measurement": "Activity", "setting": "[27]", "value": 0},
      {"measurement": "Activity", "setting": "[28]", "value": 0}
    ]}
  ]
}
